Activity calls are given as the source filed them. No cut-off for these calls is given here.

The source of these data is ChEMBL document CHEMBL5335790, “Design, synthesis and biological evaluation of novel 2,4-thiazolidinedione derivatives able to target the human BAG3 protein” (Eur J Med Chem, 2023).

Experiment [1] has as its target T1, BAG family molecular chaperone regulator 3 (Homo sapiens, UniProt O95817). Briefly: Binding affinity to CM4 sensorchip immobilized C-terminal His tagged human BAG3 transfected in HEK293T cells assessed as signal saturation at 50 uM by SPR analysis.
In experiment [2] the target is T1, BAG family molecular chaperone regulator 3. Briefly: Binding affinity to C-terminal His tagged human BAG3 transfected in HEK293T cells assessed as intermolecular nuclear overhauser effect mediated protein magnetization at 125 uM by waterLOGSY experiment. Format: cell-based. In a few lines: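 Ligand-observed NMR in 50 mM sodium phosphate pH 7.8, 150 mM NaCl, 0.04% NaN3, 1.3% DMSO-d6, 5% D2O. Compound at 125 µM with 5 µM BAG3-His (HEK-293T expressed, purified by IMAC and SEC), each also run without protein. WaterLOGSY used 240 scans, 1.5 s mixing and water inversion at 4.7 ppm. STD used 256 scans with protein saturation at 0.4 ppm.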

The subject of experiment [3] is HD-MB03. Briefly: Antiproliferative activity against human HD-MB03 cells assessed as cell growth inhibition incubated for 72 hrs by resazurin dye based analysis. Format: functional. In a few lines:
(§1)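 Cells seeded at 2000/well, treated 24 h later with compounds in a 6-point 2-fold dose series, duplicate wells, two independent experiments. After 72 h, resazurin was added at 44 µM final for 3 h at 37 °C and fluorescence was read at 590 nm. Viability was normalized to 1 µM bortezomib (positive) and 0.5% DMSO (negative) controls. GI50 is the mean ± SEM of dose-response curves.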

A further experiment has as its system RS4-11. Briefly: Antiproliferative activity against human RS4-11 cells assessed as cell growth inhibition incubated for 72 hrs by resazurin dye based analysis. Type of experiment: functional. In a few lines:
as §1
For orientation: The colour change of resazurin is a common sign of viable cells or microbes.

Another experiment deals with A549. Nature of the experiment: Antiproliferative activity against human A549 cells assessed as cell growth inhibition incubated for 72 hrs by resazurin dye based analysis. Type of experiment: functional. In a few lines:
as §1

The test system of experiment [4] is HD-MB03. Nature of the experiment: Induction of cell cycle arrest in human HD-MB03 cells assessed as accumulation of cells at G1 phase at 10 uM incubated for 48 hrs by RNase/PI staining based cytofluorimetric analysis (reference value: 54.7%). Type of experiment: functional.
In experiment [5] the test system is HD-MB03. Nature of the experiment: Induction of cell cycle arrest in human HD-MB03 cells assessed as accumulation of cells at G2/M phase at 10 uM incubated for 48 hrs by RNase/PI staining based cytofluorimetric analysis (reference value: 4.4%). Type of experiment: functional.
Experiment [6] has as its system HD-MB03. Briefly: Induction of cell cycle arrest in human HD-MB03 cells assessed as accumulation of cells at G1 phase at 10 uM incubated for 72 hrs by RNase/PI staining based cytofluorimetric analysis (reference value: 54.7%). Type of experiment: functional.
Experiment [7] has as its system HD-MB03. Nature of the experiment: Induction of autophagy in human HD-MB03 cells assessed as increase in LC3 green fluorescence at 20 uM incubated for 24 hrs in presence of chloroquine by immunofluorescence analysis. Type of experiment: functional, cell-based. In a few lines:
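HD-MB03 cells transfected with a fluorescent LC3 plasmid, then treated 24 h later with 20 µM, alone or with chloroquine, for 24 h. Live cells stained 30 min with 50 nM LysoTracker Red and 10 µM Hoechst, then imaged by confocal microscopy. Fluorescence per field was expressed relative to DMSO control set to 1. Mean ± SD of three experiments; 2-way ANOVA.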

For experiment [8], the system named is HD-MB03. Briefly: Induction of autophagy in human HD-MB03 cells assessed as autophagic vacuole formation at 20 uM incubated for 24 hrs by bright field imaging analysis. Format: functional, cell-based.
Experiment [9] concerns HD-MB03. Briefly: Induction of apoptosis in human HD-MB03 cells assessed as cell shrinkage at 20 uM incubated for 24 hrs in presence of chloroquine by bright field imaging analysis. Type of experiment: functional, cell-based.
The test system of experiment [10] is HD-MB03. Briefly: Sensitization of chemotherapy induced cytotoxicity against human HD-MB03 cells assessed as inhibition of cell growth at 1.25 uM incubated for 72 hrs in presence of 0.5 unit of vincristine, etoposide, cisplatin, cyclophosphamide by resazurin dye based analysis (reference value: 83.74+/- 0.54%). Type of experiment: functional.
The subject of experiment [11] is HD-MB03. Nature of the experiment: Sensitization of chemotherapy induced cytotoxicity against human HD-MB03 cells assessed as inhibition of cell growth at 1.25 uM incubated for 72 hrs in presence of 1 unit of vincristine, etoposide, cisplatin, cyclophosphamide by resazurin dye based analysis (reference value: 91.53 +/- 1.15%). Type of experiment: functional.
Experiment [12] has as its system HD-MB03. Briefly: Sensitization of chemotherapy induced cytotoxicity against human HD-MB03 cells assessed as inhibition of cell growth at 1.25 uM incubated for 72 hrs in presence of 2 unit of vincristine, etoposide, cisplatin, cyclophosphamide by resazurin dye based analysis (reference value: 97.7 +/- 1.3%). Type of experiment: functional.
Experiment [13] concerns HD-MB03. Briefly: Sensitization of chemotherapy induced cytotoxicity against human HD-MB03 cells assessed as inhibition of cell growth at 2.5 uM incubated for 72 hrs in presence of 0.25 unit of vincristine, etoposide, cisplatin, cyclophosphamide by resazurin dye based analysis (reference value: 73.44 +/- 0.92%). Type of experiment: functional.
Experiment [14] has as its system HD-MB03. Nature of the experiment: Sensitization of chemotherapy induced cytotoxicity against human HD-MB03 cells assessed as inhibition of cell growth at 2.5 uM incubated for 72 hrs in presence of 0.5 unit of vincristine, etoposide, cisplatin, cyclophosphamide by resazurin dye based analysis (reference value: 83.74+/- 0.54%). Format: functional.
In experiment [15] the test system is HD-MB03. Nature of the experiment: Sensitization of chemotherapy induced cytotoxicity against human HD-MB03 cells assessed as inhibition of cell growth at 2.5 uM incubated for 72 hrs in presence of 2 unit of vincristine, etoposide, cisplatin, cyclophosphamide by resazurin dye based analysis (reference value: 97.7 +/- 1.3%). Type of experiment: functional.
Experiment [16] has as its system HD-MB03. Briefly: Sensitization of chemotherapy induced cytotoxicity against human HD-MB03 cells assessed as inhibition of cell growth at 5 uM incubated for 72 hrs in presence of 2 unit of vincristine, etoposide, cisplatin, cyclophosphamide by resazurin dye based analysis (reference value: 97.7 +/- 1.3%). Type of experiment: functional.
In experiment [17] the test system is HD-MB03. Briefly: Sensitization of chemotherapy induced cytotoxicity against human HD-MB03 cells assessed as inhibition of cell growth at 10 uM incubated for 72 hrs in presence of 0.25 unit of vincristine, etoposide, cisplatin, cyclophosphamide by resazurin dye based analysis (reference value: 73.44 +/- 0.92%). Type of experiment: functional.
The subject of experiment [18] is HD-MB03. Nature of the experiment: Sensitization of chemotherapy induced cytotoxicity against human HD-MB03 cells assessed as inhibition of cell growth at 20 uM incubated for 72 hrs in presence of 0.5 unit of vincristine, etoposide, cisplatin, cyclophosphamide by resazurin dye based analysis (reference value: 83.74+/- 0.54%). Format: functional.
The test system of experiment [19] is HD-MB03. Nature of the experiment: Cytotoxicity against human HD-MB03 cells assessed as inhibition of cell growth at 10 uM incubated for 72 hrs by resazurin dye based analysis relative to control. Type of experiment: functional. In a few lines: (§2)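 Resazurin viability in HD-MB03 cells, 2000/well, single-agent arm of the 6x6 matrix. Inhibitor was added 24 h after seeding, in a 6-point 2-fold series, duplicates, two independent experiments. After 72 h exposure, resazurin was added at 44 µM final for 3 h at 37 °C and fluorescence read at 590 nm. Viability normalized to 1 µM bortezomib and 0.5% DMSO controls.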

Experiment [20] relates to HD-MB03. Nature of the experiment: Cytotoxicity against human HD-MB03 cells assessed as inhibition of cell growth at 20 uM incubated for 72 hrs by resazurin dye based analysis relative to control. Format: functional. In a few lines: as §2
Experiment [21] concerns the target T1, BAG family molecular chaperone regulator 3. Nature of the experiment: Binding affinity to C-terminal His tagged human BAG3 transfected in HEK293T cells assessed as protein-ligand complex formation by measuring saturated protein magnetization via intermolecular spin-diffusion at 125 uM by STD NMR experiment.

T1 sequence (O95817 whole entry): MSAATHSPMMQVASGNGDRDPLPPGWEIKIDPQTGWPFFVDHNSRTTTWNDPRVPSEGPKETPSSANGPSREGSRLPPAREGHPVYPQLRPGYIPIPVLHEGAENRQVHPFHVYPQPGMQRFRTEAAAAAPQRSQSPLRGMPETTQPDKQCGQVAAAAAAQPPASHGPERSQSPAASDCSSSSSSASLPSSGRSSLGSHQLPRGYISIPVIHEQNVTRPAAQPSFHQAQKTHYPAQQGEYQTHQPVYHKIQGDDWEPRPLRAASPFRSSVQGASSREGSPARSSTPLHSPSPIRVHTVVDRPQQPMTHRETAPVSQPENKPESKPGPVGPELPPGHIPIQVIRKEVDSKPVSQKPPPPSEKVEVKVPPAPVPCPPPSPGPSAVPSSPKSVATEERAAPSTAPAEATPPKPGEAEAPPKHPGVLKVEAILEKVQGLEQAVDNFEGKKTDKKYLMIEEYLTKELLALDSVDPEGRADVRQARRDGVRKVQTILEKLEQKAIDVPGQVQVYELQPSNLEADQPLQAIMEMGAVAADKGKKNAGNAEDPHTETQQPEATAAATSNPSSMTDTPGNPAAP

The term GI50 denotes the concentration that inhibits growth by half. A word on the inhibition: it is the change of the read-out against control, counted positive when it falls. `CC(C(=O)N1CCOCC1)N1C(=O)S/C(=C\c2cccc(O)c2O)C1=O` (racemic): the outcome (in [1]; in [2]; with HD-MB03 [8]; in the experiment on HD-MB03 [9]; in experiment [21]) was Active. Also, the GI50 was 11.2 µM with HD-MB03 [3], 6.7 µM with RS4-11 and 28 µM in the experiment on A549. Further, the values for the Activity with HD-MB03 [4], in the experiment on HD-MB03 [5] and in the experiment with HD-MB03 [6] were 52.45%, 6.11% and 74%, respectively. Also, the outcome in the experiment on HD-MB03 [7] was inactive. Besides, the results for the inhibition at 1.25 µM in the experiment on HD-MB03 [10], with HD-MB03 [11] and in the experiment on HD-MB03 [12] were 82.7%, 93.1% and 96.6%, respectively. The inhibition at 2.5 µM is 69.9% with HD-MB03 [13], 83.3% in the experiment on HD-MB03 [14] and 95.4% with HD-MB03 [15]. Moreover, in the experiment on HD-MB03 [16], the inhibition at 5 µM came to 95.2%. For the same compound, the inhibition at 10 µM was determined as 82.2% with HD-MB03 [17] and 26.8% in the experiment with HD-MB03 [19]. The inhibition at 20 µM in the experiment with HD-MB03 [18] turned out to be 87.7%; in the experiment with HD-MB03 [20], 52.9%.
